NR3A LBD binder = binders of NR3A ligand-binding domain, primary screen, biophysical, differential scanning fluorimetry, uHTS; Glutamate receptor ionotropic, NMDA 3A (GRIN3A) ligand-binding domain; NR3A LBD differential scanning fluorimetry, Tm shift; 0% = protein alone, 100% = glycine-bound protein; Tm shift relative to glycine control, % at 25 µM; 340,000 tested, 2.5% active; AID 1259313, 2017;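 active = melting temperature shift of at least 10% of the positive control shift, at one fixed dose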
Arrestin-AP2 inh = inhibitors of beta-arrestin/AP2 binding, primary screen, biochemical, GPCR trafficking, flow cytometry; 340,000 tested, 0.31% active; FITC-arrestin peptide / GST-AP2 beads; AP2 beta2 appendage carries R879A mutation; AID 504490, 2011; beta-arrestin 1 C-terminal peptide binding to AP2 beta2-adaptin appendage (human); inhibition, % at 10 µM;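 active = inhibition above a set limit, near 3 SD of compounds lacking own fluorescence, cut at about 54% in these data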;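 also: plate controls were DMSO wells for no effect and 5 µM unlabelled arrestin peptide for full effect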
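System: GST-tagged AP2 beta2-adaptin appendage (R879A) on 4 µm glutathione beads / Reagent: FITC-arrestin peptide, 50 nM / Detection: HyperCyt-sampled flow cytometry, FL1 channel, ex 488/em 535 nm / Timing: 12 min plus 1 h, RT / Buffer or medium: PBS plus Tween 20 (0.05%) and BSA (0.1%)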
FAS-TE inh = FAS thioesterase domain inhibitors, primary screen, biochemical, fluorescence intensity, uHTS | Fatty acid synthase (Homo sapiens), P49327 | recombinant FAS-TE, OMFH fluorogenic substrate, fluorescence endpoint | inhibition, % at 15 µM | 360,000 tested, 0.67% active | AID 602261, 2012;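 active = compounds whose normalised, plate-corrected inhibition of enzyme fluorescence in the single-dose primary screen is 50% or more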;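 also: 0% = DMSO with enzyme and 100% = substrate without enzyme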
Cardio protect = cardioprotection against H2O2-induced cell death, primary screen, uHTS, H9c2 cells, ATPLite luminescence | protection from H2O2 cell death, % at 20 µM | H9c2 cardiomyocytes, H2O2 injury protection, 2 h | 360,000 tested, 0.63% active | AID 588492, 2011;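 active = compounds giving at least 50% protection of heart cells from peroxide-induced death in the single-dose screen, raw or plate-pattern-corrected value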;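 also: 0% = DMSO wells with peroxide and 100% = DMSO wells without peroxide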
SENP1 FRET inh = human SENP1 catalytic domain inhibitors, primary screen, biochemical, FRET, uHTS; inhibition, % at 10 µM; Sentrin-specific protease 1 (Homo sapiens), Q9P0U3; recombinant SENP1 catalytic domain, CyPet-SUMO1-YPet FRET cleavage; 360,000 tested, 0.21% active;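 active = inhibition at least 30% at 10 µM, raw YFP signal under a set limit, fluorescence ratio 0.5 to 1.5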;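 also: 0% = enzyme with DMSO and 100% = no enzyme wells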
Target sequence (Q9P0U3 419-644 limits assumed): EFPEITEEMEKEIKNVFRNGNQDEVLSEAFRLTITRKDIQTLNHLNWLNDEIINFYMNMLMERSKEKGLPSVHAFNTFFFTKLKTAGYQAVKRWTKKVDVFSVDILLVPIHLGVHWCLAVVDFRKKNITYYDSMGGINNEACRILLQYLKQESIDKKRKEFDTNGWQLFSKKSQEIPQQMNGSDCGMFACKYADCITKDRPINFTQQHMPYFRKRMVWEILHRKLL
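Test system: human SENP1 catalytic domain; medium: Tris pH 8 buffer plus EDTA, NaCl, BME, BSA, NP40, catalase; incubation: 50 min reaction at room temperature; technique: FRET, CFP and YFP emission; controls: no-enzyme low control and enzyme-plus-DMSO high control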
iPSC survival up = enhancers of single-cell hiPSC survival, primary screen, ATPlite luminescence | 100% = ROCK inhibitor wells, 0% = DMSO | AID 602274, 2012 | 360,000 tested, 0.044% active | survival enhancement, % at 20 µM; in the data active = survival enhancement above about 18%;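 also: cells exposed to compounds for 16 hours before the ATP read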
FAS-TE inh conf = FAS thioesterase domain inhibitors, confirmation, biochemical, fluorescence intensity, single concentration | shares compounds with FAS-TE inh | recombinant FAS-TE, OMFH fluorogenic substrate | inhibition, % at 15 µM | 2,300 tested, 45% active | AID 624325, 2012;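 active = compounds inhibiting the enzyme by at least 50% at 15 µM in any one of the replicates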;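 also: 0% = enzyme with DMSO only and 100% = wells lacking enzyme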
Starred values were filed as active, the others as inactive; . = not tested or not shown. Shown are actives, neighbours in structure and some others; about 4% of the full set was active somewhere.

SMILES	NR3A LBD binder	Arrestin-AP2 inh	FAS-TE inh	Cardio protect	SENP1 FRET inh	iPSC survival up	FAS-TE inh conf
Cc1cccn2c(=O)c(/C=C(\C#N)C(N)=O)c(N3CCN(Cc4ccc5c(c4)OCO5)CC3)nc12	4.4	20.6	55.8*	12.0	-61.9	-1.5	68.7*
CC(C)c1ccc(NC(=O)C2Cc3c(-c4cccc(F)c4)ccnc3O2)cc1 (centres undefined)	.	.	50.0*	-14.6	-1.2	2.5	42.3
COc1cccc(C(C)(O)c2nc(-c3ccc(F)cc3OC)cs2)c1 (centres undefined)	.	.	15.9	-4.7	1.2	3.7	.
O=C(COc1ncnc2c(Cl)cc(Cl)cc12)Nc1cc([N+](=O)[O-])ccc1Cl	14.1*	16.8	52.0*	6.3	-1.4	-1.2	43.2
CC(=O)c1cccc(NC(=O)c2ccc(NS(C)(=O)=O)cc2)c1	-7.2	-2.5	-2.7	2.3	0.6	-1.5	.
Cc1cccc(Nc2nc3c(c(=O)n(C)c(=O)n3C)n2Cc2ccccc2)c1	-2.1	0.9	1.1	2.6	0.6	1.9	.
CCC(=O)N1CCC1(C)C(=O)Nc1ccc(OC)c(OC)c1 (centres undefined)	.	.	-3.3	0.2	1.1	2.5	.
CN(C)C(=O)c1cnc(Cc2c[nH]c3ccccc23)c(I)c1	.	.	-4.5	16.2	1.1	-2.5	.
CCOc1cccc2cc(C(=O)NCCC3=CCCCC3)c(=O)oc12	0.6	18.7	87.2*	6.1	-0.2	-0.2	74.5*
COc1ccc2ccccc2c1/C=N/NC(=S)Nc1cc(S(=O)(=O)N2CCOCC2)ccc1N1CCOCC1	-10.2	2.6	91.6*	-0.2	-40.8	1.1	27.0
O=C(Cn1c(=O)c2sccc2n(Cc2cccc([N+](=O)[O-])c2)c1=O)NCCc1ccccc1	-8.2	-15.3	57.1*	7.4	1.2	-0.5	62.8*
O=C1OCCN1C(=O)[C@H]1[C@H](c2ccc(Cl)cc2)C(c2ccc(F)cc2)=NN1c1ccccc1	0.3	38.3	74.1*	10.2	-39.6	-2.3	32.2
O=C(O)c1c(Cl)cccc1Nc1ccccc1	-9.4	.	-9.3	-5.3	-0.8	-0.1	.
Cc1cccc(N2C(=O)N3[C@H](c4ccc(Br)cc4)[C@@H]4C(=O)N(C(C)(C)C)C(=O)[C@@H]4[C@]3(Cc3ccc(Cl)cc3)C2=O)c1	7.0	5.2	89.0*	-5.6	0.3	-1.4	44.7
CN(C(=O)c1cccc(NC(=O)Cc2ccc(NC(=O)C3CCCN(S(=O)(=O)c4cccc([N+](=O)[O-])c4)C3)cc2)c1)C1CCCC1 (centres undefined)	10.0*	-5.3	68.9*	-7.2	3.7	0.6	19.1
CCOc1ccc(S(=O)(=O)Nc2ccc(C(=O)NCC3(N4CCCCC4)CCCCC3)cc2)cc1	1.2	3.8	-2.9	0.4	1.5	0.6	.
COc1ccccc1Cc1nc(-c2ccncc2)no1	-13.2	12.5	-2.2	-14.3	-0.8	0.7	.
Cc1cc2c(cc1C)-n1nnnc1C(N(C)Cc1ccccc1)C(=O)N2 (centres undefined)	.	.	.	.	-1.9	.	.
Cc1nc(N2CCN(S(=O)(=O)c3cccc4nonc34)CC2)c2c3c(sc2n1)CCCC3	-0.8	1.7	54.1*	48.7*	1.0	7.4	6.8
Cc1ccc(C)c(N2CCN(S(=O)(=O)c3ccc4c(c3)CC(C)N4C(=O)C3CC3)CC2)c1 (centres undefined)	-1.2	-2.8	53.6*	-10.9	3.1	-0.4	6.8

Compound activity from PubChem.
